Assay outcomes deposited in PubChem BioAssay by Johns Hopkins Ion Channel Center.
Hits are enriched below; roughly 3.5% of the tested compounds scored in any of these assays.
RGS4 pot: RGS4 potentiators or activators, primary screen, cell-based, HEK293 M3R inducible RGS4, calcium flux. carbachol calcium flux Fluo4; stronger effect = lower value. B-score at 10 µM. AID 463111, 2010. 310,000 tested, 0.92% active;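 active = B-score of the integrated calcium signal more than 4 SD below the library mean, with starting fluorescence not abnormally high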;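 note: negative B-score means reduced calcium response which marks RGS4 activation or potentiation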
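Reagent: ECmax carbachol challenge; Test system: M3R-expressing HEK293 line, RGS4 induced by doxycycline; Schedule: overnight RGS4 induction, 30 min dye load 37 °C, 20 min compound RT; Detection: calcium dye Fluo4 fluorescence; Read-out: Agonist-evoked peak-minus-minimum fluorescence over baseline, integrated ratio, B score.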
MrgX1 ag: agonists of human MrgX1 receptor, primary screen, HEK293 cells, Fluo-4 calcium flux; Mas-related G-protein coupled receptor member X1 (Homo sapiens), Q96LB2; Fluo-4 calcium fluorescence, agonist mode; stronger effect = higher value; B-score at 10 µM; 310,000 tested, 0.44% active;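 active = calcium response B-score plate-corrected fluorescence ratio at least 3 library SD, with starting fluorescence B-score inside 5 SD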
Target sequence (Q96LB2 whole entry, looked up): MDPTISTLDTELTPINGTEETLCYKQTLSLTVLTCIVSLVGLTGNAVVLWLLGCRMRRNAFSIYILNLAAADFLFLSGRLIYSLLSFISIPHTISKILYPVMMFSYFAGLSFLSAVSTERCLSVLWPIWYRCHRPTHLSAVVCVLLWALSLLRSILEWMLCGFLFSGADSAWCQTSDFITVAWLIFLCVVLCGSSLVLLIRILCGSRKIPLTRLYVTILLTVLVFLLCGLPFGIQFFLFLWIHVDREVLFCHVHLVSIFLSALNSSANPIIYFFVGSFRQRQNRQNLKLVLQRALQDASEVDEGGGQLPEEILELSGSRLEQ
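Test system: HEK293 cells stably expressing human MrgX1 receptor; amount: 15,000 cells per well; doses: compound delivered in addition one of three; times: overnight plating before 1 h dye loading; detection: Fluo-4 NW calcium-flux fluorescence, kinetic read; read-out basis: B-scored fluorescence response ratio; controls: positive and negative controls per plate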
MrgX1 antagonist: antagonists of human MrgX1 receptor, primary screen, HEK293 cells, Fluo-4 calcium flux; Mas-related G-protein coupled receptor member X1 (Homo sapiens), Q96LB2; BAM8-22 antagonism; stronger effect = lower value; B-score at 10 µM; 310,000 tested, 1.3% active;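 active = calcium-response B-score plate-corrected more than 3 library SD below zero, starting fluorescence within 5 deviations, no agonist response on first addition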;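 note: peak minus trough fluorescence over baseline after final BAM8-22 challenge near maximal dose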
RGS4 inh: RGS4 inhibitors, primary screen, cell-based, HEK293 M3R inducible RGS4, calcium flux. Regulator of G-protein signaling 4 (Homo sapiens), P49798. Fluo-4 calcium flux; stronger effect = higher value; triggered by carbachol at its EC20. B-score at 10 µM. 310,000 tested, 0.45% active;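 active = B-score, a plate-corrected calcium signal, over three deviations above library mean, with baseline fluorescence within five deviations of library mean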;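 note: RGS4 expression induced by doxycycline in cells with stable M3 receptor; B-score is computed from the integrated fluorescence ratio over baseline after carbachol; higher B-score means a larger calcium signal and so more RGS4 inhibition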
Target sequence (P49798 whole entry, looked up): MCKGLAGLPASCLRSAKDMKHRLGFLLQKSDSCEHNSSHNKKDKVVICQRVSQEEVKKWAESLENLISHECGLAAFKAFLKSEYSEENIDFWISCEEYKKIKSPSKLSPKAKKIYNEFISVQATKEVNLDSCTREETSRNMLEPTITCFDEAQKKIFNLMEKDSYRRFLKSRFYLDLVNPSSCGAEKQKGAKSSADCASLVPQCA
MrgX1 allo act: positive allosteric modulators of MrgX1, primary screen, HEK293 cells, Fluo-4 calcium flux; FDSS; stronger effect = higher value; B-score at 10 µM; 310,000 tested, 0.63% active;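 active = plate-corrected calcium response at least 3 library SD above typical, normal starting fluorescence, not activating the receptor alone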;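 note: compound read alongside a low EC10 to EC30 dose of BAM8-22 agonist; peak minus trough fluorescence over baseline measured at the second addition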
RGS4 block valid: enhanced carbachol calcium response, M3R/RGS4 cells, RGS4 inhibitor project, cell-based, validation screen, HEK293 M3R/RGS4, calcium flux; AID 492999, 2010; 1,700 tested, 65% active; carbachol calcium Fluo-4 fluorescence; carbachol added at its EC20; 0 = buffer wells, 100 = carbachol control; shares compounds with RGS4 inh; calcium response, % at 10 µM;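 active = duplicate-averaged calcium response above the buffer-only control mean plus 5 SD of those controls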;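 note: integrated fluorescence ratio F max minus min over baseline F0; higher response in RGS4-induced cells means RGS4 inhibition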
M3R Ca ctr: carbachol calcium response in non-induced M3R cells, confirmation, counter-screen for RGS4 inhibitor project, cell-based, HEK293 M3R. carbachol calcium Fluo-4; submaximal (EC20) carbachol stimulus; buffer wells 0%, carbachol control wells 100%. 1,900 tested, 20% active. AID 493000, 2010. shares compounds with RGS4 inh. activity (percent), % at 10 µM; call rule not given here;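 note: RGS4 induction absent so cells express M3R without RGS4; higher means more calcium signal and flags a non-specific hit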
M3R basal Ca ctr: signal in non-induced cells without carbachol, RGS4 inhibitor counter-screen; shares compounds with RGS4 inh; HEK293 M3R/RGS4 non-induced, Fluo-4 calcium, no carbachol; normalised: buffer wells 0%, carbachol wells 100%; calcium response (agonist-mode artifact), % at 10 µM; 1,900 tested, 22% active; AID 493001;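 active = duplicate-averaged calcium rise in uninduced cells above buffer wells' mean plus 5 SD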
Numbers without * were called inactive; i = inactive; . = no result given.

SMILES	RGS4 pot	MrgX1 ag	MrgX1 antagonist	RGS4 inh	MrgX1 allo act	RGS4 block valid	M3R Ca ctr	M3R basal Ca ctr
O=C(O)CC12CC3CC(C1)CC(n1ncc(N4CCC5(CC4)OCCO5)c(Cl)c1=O)(C3)C2	i	i	i	i	i	.	.	.
CCOC(=O)COc1ccccc1/C=C\[N+](=O)[O-]	i	i	i	19*	i	70%*	i	11%*
Cc1cc(O)c(C(=O)/C=C/c2cccc([N+](=O)[O-])c2)c(=O)o1	i	i	i	4.7*	i	30%*	i	i
CCOC(=O)c1c(-c2ccc(C)o2)csc1N	i	i	i	i	i	.	.	.
CCOc1cccc(-c2c(C(=O)N/N=C/c3ccc(Br)cc3)nnn2-c2nonc2N)c1	i	i	i	19*	i	38%*	57%*	i
CCOC(=O)[C@@H]1[C@H]2COc3ccccc3[C@@H]2N2C(=O)N(c3ccc(C)cc3)C(=O)[C@]12C	i	i	i	i	i	.	i	i
CN(Cc1ccc(F)cc1)C(=O)C(Cc1ccccc1)NC(=O)c1ccccc1 (stereo unspecified)	i	i	i	i	i	.	.	.
CCOc1cccc(-c2c(C(=O)N/N=C/c3ccsc3)nnn2-c2nonc2N)c1	i	i	i	i	i	.	i	i
OCC1(Cc2ccccc2C(F)(F)F)CCN(Cc2ccccc2)CC1	i	i	i	i	i	.	.	.
CCCCC1=CC2=C(c3ccco3)C(=O)C(C)(OC(=O)c3ccc(OC)cc3)C(=O)C2=CN1CCCOC(C)C (stereo unspecified)	i	i	i	i	i	i	i	i
COc1ccc(-c2cnnn2-c2ccc(NC(=O)c3ccco3)cc2)cc1OC	i	i	i	4.7*	i	6.0%*	i	i
CCOc1ccc(NC(=O)CCN2CCN(S(=O)(=O)c3ccc(F)cc3)CC2)cc1	i	i	i	i	i	.	.	.
COc1cc(CCCN2CCNC[C@@H]2Cc2ccc(O)cc2)cc(OC)c1OC	i	i	i	i	i	.	.	.
O=C(Nc1ccc(Cl)cc1C(=O)NCC1CCCO1)c1ccc(Cl)cc1Cl (stereo unspecified)	i	i	i	i	i	.	.	.
O=C(NCC1CCCN1S(=O)(=O)c1cccs1)c1cccc(F)c1 (stereo unspecified)	i	i	i	i	i	.	.	.
Brc1ccc(C2Nc3cccc4cccc(c34)N2)o1	i	i	i	5.2*	i	i	i	i
CC(Nc1nc(-c2cccc(Br)c2)cs1)c1nc2cc(Cl)c(N3CCCCC3)cc2n1CCOCCO (stereo unspecified)	i	i	i	8.2*	i	10%*	i	i
COCCC(=O)N1CCCC(CNS(=O)(=O)c2ccc(OC)cc2)C1 (stereo unspecified)	i	i	i	i	i	.	.	.
COC(=O)c1cc(=O)n(-c2ccccc2)c(=Nc2ccccc2)s1	i	i	i	8.1*	i	19%*	i	i
COC(=O)/C=C/C(=O)Nc1cccc(C(F)(F)F)c1	i	i	i	6.7*	i	13%*	44%*	i
c1ccc(CSc2nnc(Cc3ccccc3)o2)cc1	i	i	i	i	i	.	.	.
COC(=O)c1sc(NC(=O)CSc2nc3cccnc3n2C)nc1C	i	i	i	i	i	.	.	.
O=c1[nH]c(NCCO)nc2c1C1(CCCCC1)Cc1ccccc1-2	.	i	i	.	i	.	.	.
C[C@]12C(=O)N(c3cccc(Cl)c3)C(=O)N1[C@H]1c3ccccc3OC[C@@H]1[C@H]2c1ccccc1	i	i	-6*	6*	i	16%*	i	i
COc1cccc(N2[C@@H](CC(C)=O)c3ccc(/C=C/C(C)=O)cc3S2(=O)=O)c1	i	i	i	8.2*	i	32%*	54%*	i
SMILES	RGS4 pot	MrgX1 ag	MrgX1 antagonist	RGS4 inh	MrgX1 allo act	RGS4 block valid	M3R Ca ctr	M3R basal Ca ctr
CC(C)Sc1cc(N2CCCC2)nc(-c2ccccc2)n1	i	i	i	6.2*	i	23%*	51%*	i
COc1ccc(C(=O)Nc2cccc3cccnc23)cc1OC	i	i	i	4.9*	i	i	i	i
COc1ccc(/C=C/C(=O)c2c(O)ccc3c(C)cc(=O)oc23)cc1	i	i	i	i	i	i	i	i
Nc1c(C(=O)c2ccc(Cl)cc2)sc2c1c(=O)[nH]c(=O)n2-c1ccccc1	i	i	i	5.2*	i	38%*	i	26%*
Cc1ccc(C(C[N+](=O)[O-])c2c(-c3ccccc3O)[nH][nH]c2=O)cc1 (stereo unspecified)	i	i	i	6.3*	i	34%*	68%*	22%*
COCCN1C(=O)N[C@@H](c2ccco2)C(C(C)=O)=C1C	i	i	i	i	i	.	.	.
COC(=O)c1cc2c(ccn2-c2ccc(F)cc2)n1CC(C)C	i	i	i	11*	i	36%*	i	i
O=C/C=C/c1coc2ccc3ccccc3c2c1=O	i	i	i	15*	i	13%*	36%*	i
CCCCC1=CC2=C(c3ccco3)C(=O)C(C)(OC(=O)c3ccc(OC)cc3)C(=O)C2=CN1CCc1ccccn1 (stereo unspecified)	i	i	i	i	i	.	48%*	i
Cc1cc(/C=C2\SC(=S)N(Cc3ccco3)C2=O)c(C)n1-c1cccnc1	i	.	.	i	.	.	.	.
CCOC(=O)c1cc(-c2ccccc2)sc1NC(=O)C(C)N1C(=O)c2ccccc2C1=O (stereo unspecified)	i	i	i	i	i	.	.	.
Cc1cc(NC(=O)c2ccc(Cl)cc2)ccc1NC(=O)c1ccccc1Cl	i	i	i	i	i	.	.	.
O=C(NNc1cccc(Cl)c1)c1cccnc1Oc1ccccc1	i	i	i	i	i	.	.	.
